The target of data set [1] is T1, Acetylcholinesterase (Homo sapiens, UniProt P22303). The data set can be described thus: Inhibition of human AChE by Ellman's spectrophotometric method. (DTNB colorimetry detects thiols as they appear.)
Data set [2] has as its target T2, Fatty-acid amide hydrolase 1 (Homo sapiens, UniProt O00519).
T2 sequence (O00519 whole entry): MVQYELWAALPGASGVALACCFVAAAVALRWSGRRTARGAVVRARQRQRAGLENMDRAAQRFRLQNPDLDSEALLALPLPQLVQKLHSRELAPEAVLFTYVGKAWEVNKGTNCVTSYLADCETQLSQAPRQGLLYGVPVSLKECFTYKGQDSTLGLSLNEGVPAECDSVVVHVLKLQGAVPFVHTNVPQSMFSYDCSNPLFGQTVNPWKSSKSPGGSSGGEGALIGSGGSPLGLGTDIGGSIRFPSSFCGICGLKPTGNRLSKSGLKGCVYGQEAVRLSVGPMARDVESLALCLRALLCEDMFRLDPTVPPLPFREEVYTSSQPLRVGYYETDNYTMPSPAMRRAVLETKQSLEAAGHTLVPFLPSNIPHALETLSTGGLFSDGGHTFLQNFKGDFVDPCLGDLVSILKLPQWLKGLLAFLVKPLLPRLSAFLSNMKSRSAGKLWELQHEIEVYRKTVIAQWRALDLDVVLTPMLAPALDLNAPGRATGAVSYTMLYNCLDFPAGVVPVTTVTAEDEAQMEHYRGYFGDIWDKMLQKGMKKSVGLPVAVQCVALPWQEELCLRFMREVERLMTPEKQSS
As to the kind of experiment: Inhibition of human recombinant FAAH using AMC-AA as substrate preincubated with enzyme for 10 mins followed by substrate addition for 2 hrs by fluorometric analysis. Put shortly: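 Human recombinant FAAH preincubated with inhibitor at several concentrations for 10 min at room temperature with orbital shaking in Tris-HCl 125 mM, Na2EDTA 1 mM, pH 9.0. AMC-AA substrate (5 µM final) added, then 2 h at 37 °C with fluorescence read every 30 s (ex 340, em 450 nm). Percent inhibition taken against no-inhibitor and no-enzyme wells. IC50 given as mean ± SEM of at least two independent triplicate runs.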

Data set [3] addresses T3, Cholinesterase (Homo sapiens, UniProt P06276). The data set can be described thus: Inhibition of human BuChE at 10 uM by Ellman's spectrophotometric method. Put shortly:
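Percent inhibition of human BChE at a fixed 10 μM inhibitor concentration, by modified Ellman spectrophotometric assay in 96-well format. Incubations were run in duplicate. Values are the mean ± SEM of three independent experiments.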

The target of data set [4] is T3, Cholinesterase. As to the kind of experiment: Inhibition of human BuChE by Ellman's spectrophotometric method. The method in brief:
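Human BChE, modified Ellman spectrophotometric assay in 96-well format. Incubations were run in duplicate. IC50 was determined for inhibitors giving >60% inhibition, from seven final concentrations (10⁻⁵ to 10⁻¹¹ M) diluted in work buffer from a 1000 μM DMSO stock. Values are the mean ± SEM of three independent experiments.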

In data set [5] the target is Amyloid-beta precursor protein (Homo sapiens) (UniProt P05067). As to the kind of experiment: Inhibition of amyloid beta (1 to 40) (unknown origin) aggregation at 100 uM incubated for 2 hrs by Thioflavin T based fluorometric assay. The method in brief:
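Aβ40 (30 µM final) co-incubated with inhibitor (100 µM final) in PBS pH 7.4 containing 2% HFIP, 2 h at 25 °C. Thioflavin T (25 µM) then added and fluorescence read. Run in triplicate, reported as mean ± SEM.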

Data set [6] is described as follows: Cytotoxicity against human SH-SY5Y cells assessed as inhibition of cell viability incubated for 24 hrs by MTT assay. It is filed as toxicity, cell-based. Put shortly: (§1)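 Cells from ATCC; SH-SY5Y grown in 1:1 MEM/Ham's F12, HepG2 in MEM with NEAA, both with 10% heat-inactivated FBS, glutamine, penicillin-streptomycin, 37 °C, 5% CO2. Seeded 10,000-25,000 cells/well, next day exposed to half-log serial dilutions (100 µM to 100 nM) in 1% DMSO final, with untreated controls. After 24 or 48 h, MTT 0.5 mg/mL for 3–4 h at 37 °C; formazan dissolved in DMSO/EtOH 1:1, absorbance 570 nm.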

A short description of data set [7]: Cytotoxicity against human SH-SY5Y cells assessed as inhibition of cell viability incubated for 48 hrs by MTT assay. Format: toxicity, cell-based. The method in brief: as §1
(Formazan colour is commonly taken as a measure of viable cells.)

Data set [8] can be described thus: Cytotoxicity against human HepG2 cells assessed as inhibition of cell viability incubated for 24 hrs by MTT assay. Format: toxicity, cell-based. The method in brief:
as §1

Data set [9] can be described thus: Cytotoxicity against human HepG2 cells assessed as inhibition of cell viability incubated for 48 hrs by MTT assay. Format: toxicity, cell-based. The method in brief: as §1
The target in data set [10] is T1, Acetylcholinesterase. The data set can be described thus: Potency index, ratio of donepezil IC50 to test compound IC50 for inhibition of human AChE by Ellman's spectrophotometric method.
The species entered for data set [11] is Homo sapiens. As to the kind of experiment: Selectivity index, ratio of IC50 for human BuChE to IC50 for human AChE.
Data set [12] has as its target T3, Cholinesterase. As to the kind of experiment: Potency index, ratio of donepezil IC50 to test compound IC50 for inhibition of human BuChE by Ellman's spectrophotometric method.
A short description of data set [13]: Metal chelating activity assessed as Cu2+-compound complex formation by measuring global formation constant, log(beta)(CumHhLl) in 30% DMSO/water medium by pH potentiometric analysis. Put shortly: (§2)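 Cu2+ binding measured by pH-potentiometric titration in 30% w/w DMSO/H2O at 25.0 ± 0.1 °C, ionic strength 0.1 M KCl, with 0.08 M KOH as titrant. Ligand concentration was 4.4×10^-4 M, with Cu:L ratios of 0:1, 1:1 and 1:2. Glass and Ag/AgCl electrodes were checked by HCl/KOH calibration (Gran's method), pKw 14.66. Protonation and complex stability constants came from fitting the data to an equilibrium model.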

A short description of data set [14]: Metal chelating activity assessed as Cu2+-compound complex formation at Cu2+:compound concentration ratio of 1:1 to 1:2 in 30% DMSO/water medium by pH potentiometric analysis. Put shortly:
as §2

Data set [15] in a line: Metal chelating activity assessed as compound-Zn2+ complex formation at compound:Zn2+ concentration ratio of 1:1 in DMSO-d6/D2O medium by 1H-NMR analysis.
Data set [16] can be described thus: Metal chelating activity assessed as compound-Cu2+ complex formation at stoichiometric ratio of 1:1 in 30% w/w DMSO/H2O medium by ESI-MS spectral analysis. Put shortly:
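ESI-MS on an ion-trap instrument in positive and negative ion modes of Cu2+:ligand 1:1 solution in 30% w/w DMSO/H2O. Ligand concentration 2.6×10^-4 M, pH 5.68. Spray voltage ±4.5 kV, capillary temperature 280 °C, N2 sheath gas.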

The nature of data set [17]: Protonation constant of the compound, logKi in 30% w/w DMSO/H2O medium. It is filed as physicochemical. Put shortly: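 pH-potentiometric titration in 30% w/w DMSO/H2O at 25.0 ± 0.1 °C, ionic strength 0.1 M KCl, titrant 0.08 M KOH, ligand 4.4×10^-4 M. Glass and Ag/AgCl electrodes conditioned in DMSO/water mixtures and calibrated by HCl/KOH titration (Gran's method); pKw 14.66. Stepwise protonation constants obtained by fitting the titration data.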

The source made the active and inactive calls. The rule behind the calls is not given here.

For orientation: IC50 means the concentration that inhibits the measured activity by half. The inhibition is the change of the read-out against control, counted positive when it falls. Low readings indicate little suppression, high ones strong suppression.

T3 sequence (P06276 whole entry): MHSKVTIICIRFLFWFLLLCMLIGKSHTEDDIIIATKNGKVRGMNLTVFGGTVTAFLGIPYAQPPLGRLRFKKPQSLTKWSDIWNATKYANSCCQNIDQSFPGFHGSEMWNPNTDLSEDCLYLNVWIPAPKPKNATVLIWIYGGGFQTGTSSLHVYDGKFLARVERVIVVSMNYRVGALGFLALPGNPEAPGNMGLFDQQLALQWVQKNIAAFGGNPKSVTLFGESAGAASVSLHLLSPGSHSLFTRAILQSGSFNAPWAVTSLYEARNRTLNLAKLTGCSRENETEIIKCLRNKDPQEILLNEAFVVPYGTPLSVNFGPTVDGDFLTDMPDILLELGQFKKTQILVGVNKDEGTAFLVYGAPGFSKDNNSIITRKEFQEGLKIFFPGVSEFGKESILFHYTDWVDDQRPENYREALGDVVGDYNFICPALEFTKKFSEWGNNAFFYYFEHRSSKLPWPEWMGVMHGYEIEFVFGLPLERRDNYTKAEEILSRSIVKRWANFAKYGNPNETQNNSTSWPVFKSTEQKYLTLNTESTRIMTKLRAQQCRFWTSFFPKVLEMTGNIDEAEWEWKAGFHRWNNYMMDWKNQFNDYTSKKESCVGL
Chain of Amyloid-beta precursor protein (Homo sapiens) (P05067 whole entry): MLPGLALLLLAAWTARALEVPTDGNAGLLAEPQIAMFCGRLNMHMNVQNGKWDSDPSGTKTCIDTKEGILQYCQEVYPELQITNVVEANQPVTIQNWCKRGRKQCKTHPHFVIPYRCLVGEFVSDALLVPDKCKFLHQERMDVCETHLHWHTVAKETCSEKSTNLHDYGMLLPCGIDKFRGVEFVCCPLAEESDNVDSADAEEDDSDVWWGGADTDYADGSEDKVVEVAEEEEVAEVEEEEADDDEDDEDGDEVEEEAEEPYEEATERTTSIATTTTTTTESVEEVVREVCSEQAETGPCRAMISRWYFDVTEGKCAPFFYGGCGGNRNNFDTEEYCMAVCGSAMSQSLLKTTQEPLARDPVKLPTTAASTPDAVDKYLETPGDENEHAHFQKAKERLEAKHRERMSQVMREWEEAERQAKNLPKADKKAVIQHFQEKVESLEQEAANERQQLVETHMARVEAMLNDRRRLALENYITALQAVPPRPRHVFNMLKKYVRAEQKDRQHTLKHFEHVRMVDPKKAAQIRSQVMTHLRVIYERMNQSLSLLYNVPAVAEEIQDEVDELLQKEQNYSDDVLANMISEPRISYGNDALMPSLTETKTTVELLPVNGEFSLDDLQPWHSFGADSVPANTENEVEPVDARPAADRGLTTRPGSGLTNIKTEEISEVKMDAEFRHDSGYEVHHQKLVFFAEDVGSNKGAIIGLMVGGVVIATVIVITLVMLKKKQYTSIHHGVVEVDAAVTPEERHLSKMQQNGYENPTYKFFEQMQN
T1 sequence (P22303 whole entry): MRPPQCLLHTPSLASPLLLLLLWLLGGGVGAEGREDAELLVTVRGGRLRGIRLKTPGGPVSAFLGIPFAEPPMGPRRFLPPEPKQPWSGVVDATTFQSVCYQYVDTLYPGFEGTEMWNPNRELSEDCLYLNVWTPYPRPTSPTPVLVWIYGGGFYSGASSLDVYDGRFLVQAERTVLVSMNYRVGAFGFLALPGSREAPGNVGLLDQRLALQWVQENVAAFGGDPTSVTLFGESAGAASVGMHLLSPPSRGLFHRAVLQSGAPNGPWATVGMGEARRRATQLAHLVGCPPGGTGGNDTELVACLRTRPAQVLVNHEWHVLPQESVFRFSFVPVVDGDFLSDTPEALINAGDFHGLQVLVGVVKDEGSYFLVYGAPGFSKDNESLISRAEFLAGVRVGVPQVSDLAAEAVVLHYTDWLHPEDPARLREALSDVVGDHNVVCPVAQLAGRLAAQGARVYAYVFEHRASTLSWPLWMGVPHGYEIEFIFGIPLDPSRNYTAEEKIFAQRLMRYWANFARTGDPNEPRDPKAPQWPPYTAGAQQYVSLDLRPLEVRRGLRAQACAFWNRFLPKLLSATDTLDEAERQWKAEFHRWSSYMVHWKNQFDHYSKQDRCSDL

As for `O=C(COc1ccc(Cc2ccccc2)cc1)NCCN1CCN(Cc2ccccc2)CC1`, the IC50 is 0.993 µM in data set [1] and 23.6 µM in data set [2]. The same compound had an inhibition in [3] of 29%.
As to `O=C(COc1ccc(Cl)cc1)NCC1CCN(Cc2ccccc2)CC1`, the IC50 in data set [1] is 1.68 µM; in [4], 5.61 µM; in data set [2] it was 20.9 µM. In addition, in data set [5], the inhibition was 30%. In addition, the IC50 at 24 h in data set [6] and in data set [8] was > 100 µM each time. The IC50 at 48 h in data set [7] and in [9] was > 100 µM in each case.
Take `COc1ccc(OCC(=O)NCC2CCN(Cc3ccccc3)CC2)cc1`: the IC50 in data set [1] is 0.88 µM; in data set [2], 40.8 µM. The inhibition in [3] is 55%.
For the compound `Cc1cc(Br)cc(C)c1OCC(=O)NCC1CCN(Cc2ccccc2)CC1`, the values for the IC50 in [1], in data set [4] and in data set [2] were 0.595 µM, 2.22 µM and 28.6 µM, respectively.
For `O=C(COc1ccc(Cl)cc1[N+](=O)[O-])NCCN1CCN(Cc2ccccc2)CC1`, the figures for the IC50 in [1], in data set [4] and in data set [2] were 0.0008 µM, 1.41 µM and 41.6 µM, respectively. For the same compound, the Ratio IC50 in data set [10] turned out to be 21; in data set [11], 1760; in data set [12], 3. Moreover, the IC50 at 24 h in data set [6] and in [8] was > 100 µM throughout. The IC50 at 48 h in data set [7] and in data set [9] was > 100 µM in each case. The log(activity) in [13] is -1.81; in [17], 2.89. The result in [14], in [15] and in [16] was Active.
With `O=C(COc1ccccc1C(F)(F)F)NCCN1CCN(Cc2ccccc2)CC1`, the values for the IC50 in data set [1], in data set [4] and in data set [2] were 0.136 µM, 0.503 µM and 55.1 µM, respectively.
Taken in the same sequence, the figures for `O=C(COc1ccc(CCc2ccccc2)cc1)NCC1CCN(Cc2ccccc2)CC1` were 0.135 µM, 5.08 µM and 23.8 µM.
The matching figures for `O=C(COc1ccc(-c2ccccc2)cc1)NCCN1CCN(Cc2ccccc2)CC1`: 0.735 µM, 0.969 µM and 63.9 µM.
Consider `O=C(COc1cc(F)ccc1[N+](=O)[O-])NCC1CCN(Cc2ccccc2)CC1`, for which the IC50 in data set [1] was 0.103 µM; in [2], 28.1 µM. The inhibition in data set [3] amounted to 54%.
For the compound `Cc1cc(Br)cc(C)c1OCC(=O)NCCN1CCN(Cc2ccccc2)CC1`, the results for the IC50 in data set [1], in data set [4] and in data set [2] were 0.09 µM, 4.1 µM and 40.8 µM, respectively.
As to `O=C(Oc1ccc([N+](=O)[O-])cc1)N1CCN(Cc2cccc(Oc3ccccc3)c2)CC1`, in [2], the IC50 turned out to be 0.019 µM.
Take `O=C(COc1ccc(Cl)cc1[N+](=O)[O-])NCC1CCN(Cc2ccccc2)CC1`: the IC50 in [1] amounted to 0.122 µM; in [4], 4.7 µM; in [2], 23.3 µM.
Consider `COc1ccc(OCC(=O)NCCN2CCN(Cc3ccccc3)CC2)cc1`, for which the IC50 is 0.3 µM in [1] and 51.9 µM in data set [2]. Also, the inhibition in [3] was determined as 25%; in [5], 30%.
With `O=C(COc1ccc(Cc2ccccc2)cc1)NCC1CCN(Cc2ccccc2)CC1`, the IC50 in data set [1] was 1.27 µM; in data set [2] it was 21.9 µM. Moreover, the inhibition in data set [3] was determined as 37%.
On to `O=C(COc1ccc(Cl)cc1)NCCN1CCN(Cc2ccccc2)CC1`, for which the IC50 in data set [1] was 0.189 µM; in [4], 2.15 µM; in data set [2] it was > 100 µM. In data set [5], the inhibition is 30%.
Take `O=C(COc1ccccc1C(F)(F)F)NCC1CCN(Cc2ccccc2)CC1`: the IC50 in [1] is 0.767 µM; in data set [4] it was 1.02 µM; in [2], 38.2 µM.
For `O=C(COc1cc(F)ccc1[N+](=O)[O-])NCCN1CCN(Cc2ccccc2)CC1`, the results for the IC50 in data set [1], in [4] and in data set [2] were 0.0028 µM, 5.01 µM and 49.6 µM, respectively. The Ratio IC50 in data set [10] stood at 6; in data set [11] it was 1790. Also, the IC50 at 24 h in data set [6] and in [8] was > 100 µM in each case. In addition, the IC50 at 48 h in data set [7] and in [9] was > 100 µM in each case.
For `O=C(COc1ccc(-c2ccccc2)cc1)NCC1CCN(Cc2ccccc2)CC1`, the IC50 came to 1.7 µM in data set [1], 5.58 µM in [4] and 23.3 µM in [2].
`O=C(COc1ccc(CCc2ccccc2)cc1)NCCN1CCN(Cc2ccccc2)CC1`: the IC50 is 0.9 µM in data set [1] and 16.8 µM in data set [2]. For the same compound, the inhibition amounted to 45% in [3] and 30% in data set [5]. Also, the IC50 at 24 h came to 27.8 µM in data set [6] and 41.6 µM in data set [8]. For the same compound, the IC50 at 48 h stood at 34.8 µM in data set [7] and 15.8 µM in [9].
Turning to `O=C(COc1ccc([N+](=O)[O-])cc1)NCC1CCN(Cc2ccccc2)CC1`, the IC50 in data set [1] was determined as 0.509 µM; in data set [2], 28.5 µM. Further, in [3], the inhibition came to 24%.
Take `O=C(COc1ccc([N+](=O)[O-])cc1)NCCN1CCN(Cc2ccccc2)CC1`: the IC50 in data set [1] was found to be 0.042 µM; in data set [2] it was 43.9 µM. The compound further returned an inhibition in [5] of 30%.
